{"source": "ChEMBL document CHEMBL1649460", "about": "“Integron mobilization unit as a source of mobility of antibiotic resistance genes” (2009)", "key": {"Enterobacter cloacae [1]": {"tested_on": "Enterobacter cloacae", "experiment": "Antimicrobial activity against Enterobacter cloacae CHE-2 harboring blaGES-5 and blaSHV-5 gene by agar dilution method", "format": "functional", "procedure,_shortened": "(§1)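 MICs by agar dilution, with β-lactams tested alone. Colistin was the exception, read by Etest strip. Results interpreted according to CLSI guidelines.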"}, "Escherichia coli [2]": {"tested_on": "Escherichia coli", "experiment": "Antimicrobial activity against Escherichia coli J53 harboring pCHE-A plasmid expressing blaGES-5 gene by agar dilution method", "format": "functional"}, "Escherichia coli [3]": {"tested_on": "Escherichia coli", "experiment": "Antimicrobial activity against Escherichia coli J53 harboring pCHE-B plasmid expressing blaSHV-5 gene by agar dilution method", "format": "functional"}, "Escherichia coli [4]": {"tested_on": "Escherichia coli", "experiment": "Antimicrobial activity against Escherichia coli J53 by agar dilution method", "format": "functional", "procedure,_shortened": "as §1"}, "Pseudomonas aeruginosa [5]": {"tested_on": "Pseudomonas aeruginosa", "experiment": "Antimicrobial activity against Pseudomonas aeruginosa PU21 by agar dilution method", "format": "functional", "procedure,_shortened": "as §1"}, "Pseudomonas aeruginosa [6]": {"tested_on": "Pseudomonas aeruginosa", "experiment": "Antimicrobial activity against Pseudomonas aeruginosa PU21 harboring pCHE-A plasmid expressing blaGES-5 gene by agar dilution method", "format": "functional", "procedure,_shortened": "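Natural plasmid pCHE-A was electrotransformed into electrocompetent P. aeruginosa PU21, and transformants were selected on agar with ticarcillin 100 µg/ml. MICs by agar dilution, with β-lactams tested alone; colistin by Etest. Interpreted per CLSI.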"}, "Enterobacter cloacae [7]": {"tested_on": "Enterobacter cloacae", "experiment": "Antimicrobial activity against Enterobacter cloacae CHE-2 harboring blaGES-5 and blaSHV-5 gene by agar dilution in presence of beta-lactamase inhibitor clavulanic acid", "format": "functional", "procedure,_shortened": "(§2)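 Agar dilution MICs of β-lactams, each tested with clavulanic acid held at a fixed 4 µg/ml. Results interpreted according to CLSI guidelines.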"}, "Escherichia coli [8]": {"tested_on": "Escherichia coli", "experiment": "Antimicrobial activity against Escherichia coli J53 harboring pCHE-A plasmid expressing blaGES-5 gene by agar dilution in presence of beta-lactamase inhibitor clavulanic acid"}, "Escherichia coli [9]": {"tested_on": "Escherichia coli", "experiment": "Antimicrobial activity against Escherichia coli J53 harboring pCHE-B plasmid expressing blaSHV-5 gene by agar dilution in presence of beta-lactamase inhibitor clavulanic acid"}, "Escherichia coli [10]": {"tested_on": "Escherichia coli", "experiment": "Antimicrobial activity against Escherichia coli J53 by agar dilution in presence of beta-lactamase inhibitor clavulanic acid"}, "Pseudomonas aeruginosa [11]": {"tested_on": "Pseudomonas aeruginosa", "experiment": "Antimicrobial activity against Pseudomonas aeruginosa PU21 by agar dilution in presence of beta-lactamase inhibitor clavulanic acid", "format": "functional", "procedure,_shortened": "as §2"}, "Pseudomonas aeruginosa [12]": {"tested_on": "Pseudomonas aeruginosa", "experiment": "Antimicrobial activity against Pseudomonas aeruginosa PU21 harboring pCHE-A plasmid expressing blaGES-5 gene by agar dilution in presence of beta-lactamase inhibitor clavulanic acid", "format": "functional", "procedure,_shortened": "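MICs by agar dilution. Beta-lactams tested alone and with clavulanic acid held at a fixed 4 µg/ml. Results were interpreted against CLSI guidelines.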"}}}
{"smiles": "CO[C@@]1(NC(=O)Cc2cccs2)C(=O)N2C(C(=O)O)=C(COC(N)=O)CS[C@@H]21", "note": "[CEFOXITIN]", "values": [{"measurement": "MIC", "setting": "Enterobacter cloacae [1]", "result": "> 512", "unit": "µg/mL"}, {"measurement": "MIC", "setting": "Escherichia coli [2]", "result": 128, "unit": "µg/mL"}, {"measurement": "MIC", "setting": "Escherichia coli [3]", "result": 4, "unit": "µg/mL"}, {"measurement": "MIC", "setting": "Escherichia coli [4]", "result": 4, "unit": "µg/mL"}, {"measurement": "MIC", "setting": "Pseudomonas aeruginosa [5]", "result": "> 512", "unit": "µg/mL"}]}
{"smiles": "C[C@@H](O)[C@H]1C(=O)N2C(C(=O)O)=C(SCCNC=N)C[C@H]12", "note": "[IMIPENEM ANHYDROUS]", "values": [{"measurement": "MIC", "setting": "Enterobacter cloacae [1]", "result": "> 32", "unit": "µg/mL"}, {"measurement": "MIC", "setting": "Escherichia coli [2]", "result": 1, "unit": "µg/mL"}, {"measurement": "MIC", "setting": "Escherichia coli [3]", "result": 0.06, "unit": "µg/mL"}, {"measurement": "MIC", "setting": "Pseudomonas aeruginosa [6]", "result": 16, "unit": "µg/mL"}, {"measurement": "MIC", "setting": "Pseudomonas aeruginosa [5]", "result": 2, "unit": "µg/mL"}]}
{"smiles": "C[C@@H](O)[C@H]1C(=O)N2C(C(=O)O)=C(S[C@@H]3CN[C@H](C(=O)N(C)C)C3)[C@H](C)[C@H]12", "note": "[MEROPENEM]", "values": [{"measurement": "MIC", "setting": "Enterobacter cloacae [1]", "result": "> 32", "unit": "µg/mL"}, {"measurement": "MIC", "setting": "Escherichia coli [2]", "result": 0.25, "unit": "µg/mL"}, {"measurement": "MIC", "setting": "Escherichia coli [3]", "result": 0.06, "unit": "µg/mL"}, {"measurement": "MIC", "setting": "Escherichia coli [4]", "result": 0.03, "unit": "µg/mL"}, {"measurement": "MIC", "setting": "Pseudomonas aeruginosa [6]", "result": "> 32", "unit": "µg/mL"}, {"measurement": "MIC", "setting": "Pseudomonas aeruginosa [5]", "result": 0.5, "unit": "µg/mL"}]}
{"smiles": "CC1(C)S[C@@H]2[C@H](NC(=O)[C@H](N)c3ccc(O)cc3)C(=O)N2[C@H]1C(=O)O", "note": "[AMOXICILLIN]", "values": [{"measurement": "MIC", "setting": "Enterobacter cloacae [1]", "result": "> 512", "unit": "µg/mL"}, {"measurement": "MIC", "setting": "Escherichia coli [2]", "result": "> 512", "unit": "µg/mL"}, {"measurement": "MIC", "setting": "Escherichia coli [3]", "result": "> 512", "unit": "µg/mL"}, {"measurement": "MIC", "setting": "Escherichia coli [4]", "result": 2, "unit": "µg/mL"}, {"measurement": "MIC", "setting": "Pseudomonas aeruginosa [5]", "result": "> 512", "unit": "µg/mL"}, {"measurement": "MIC", "setting": "Enterobacter cloacae [7]", "result": "> 256", "unit": "µg/mL"}, {"measurement": "MIC", "setting": "Escherichia coli [8]", "result": 16, "unit": "µg/mL"}, {"measurement": "MIC", "setting": "Escherichia coli [9]", "result": 4, "unit": "µg/mL"}, {"measurement": "MIC", "setting": "Escherichia coli [10]", "result": 2, "unit": "µg/mL"}, {"measurement": "MIC", "setting": "Pseudomonas aeruginosa [11]", "result": "> 512", "unit": "µg/mL"}]}
{"smiles": "CC(C)(O/N=C(\\C(=O)N[C@@H]1C(=O)N2C(C(=O)[O-])=C(C[n+]3ccccc3)CS[C@H]12)c1csc(N)n1)C(=O)O", "note": "[CEFTAZIDIME]", "values": [{"measurement": "MIC", "setting": "Enterobacter cloacae [1]", "result": "> 512", "unit": "µg/mL"}, {"measurement": "MIC", "setting": "Escherichia coli [2]", "result": 128, "unit": "µg/mL"}, {"measurement": "MIC", "setting": "Escherichia coli [3]", "result": 256, "unit": "µg/mL"}, {"measurement": "MIC", "setting": "Escherichia coli [4]", "result": 0.06, "unit": "µg/mL"}, {"measurement": "MIC", "setting": "Pseudomonas aeruginosa [6]", "result": 256, "unit": "µg/mL"}, {"measurement": "MIC", "setting": "Pseudomonas aeruginosa [5]", "result": 1, "unit": "µg/mL"}, {"measurement": "MIC", "setting": "Enterobacter cloacae [7]", "result": 256, "unit": "µg/mL"}, {"measurement": "MIC", "setting": "Escherichia coli [8]", "result": 16, "unit": "µg/mL"}, {"measurement": "MIC", "setting": "Escherichia coli [9]", "result": 4, "unit": "µg/mL"}, {"measurement": "MIC", "setting": "Escherichia coli [10]", "result": 0.06, "unit": "µg/mL"}, {"measurement": "MIC", "setting": "Pseudomonas aeruginosa [12]", "result": 64, "unit": "µg/mL"}, {"measurement": "MIC", "setting": "Pseudomonas aeruginosa [11]", "result": 1, "unit": "µg/mL"}]}
{"smiles": "C[C@@H](O)[C@H]1C(=O)N2C(C(=O)O)=C(S[C@@H]3CN[C@H](C(=O)Nc4cccc(C(=O)O)c4)C3)[C@H](C)[C@H]12", "note": "[ERTAPENEM]", "values": [{"measurement": "MIC", "setting": "Enterobacter cloacae [1]", "result": "> 32", "unit": "µg/mL"}, {"measurement": "MIC", "setting": "Escherichia coli [2]", "result": 0.12, "unit": "µg/mL"}, {"measurement": "MIC", "setting": "Escherichia coli [3]", "result": 0.06, "unit": "µg/mL"}, {"measurement": "MIC", "setting": "Escherichia coli [4]", "result": 0.03, "unit": "µg/mL"}, {"measurement": "MIC", "setting": "Pseudomonas aeruginosa [6]", "result": "> 32", "unit": "µg/mL"}, {"measurement": "MIC", "setting": "Pseudomonas aeruginosa [5]", "result": 8, "unit": "µg/mL"}]}
